Counter-ions that a name gives are not always drawn.
Key:
[1] = tested on: influenza virus B; assay type: cell-based, influenza virus B/Hong Kong/5/72; conditions: influenza virus B (B/Hong Kong/5/72); microscopy and MTS assay
[2] = tested on: influenza virus A/H3N2; assay type: cell-based, influenza virus A/Hong Kong/7/87 (H3N2); conditions: influenza virus A/H3N2 (A/Hong Kong/7/87); microscopy and MTS assay
[3] = tested on: sindbis virus; assay type: cell-based; conditions: microscopy and MTS assay
[4] = tested on: feline coronavirus; assay type: cell-based; conditions: microscopy and MTS assay
[5] = tested on: influenza virus A/H1N1; assay type: cell-based, influenza virus A/Puerto Rico/8/34 (H1N1); conditions: influenza virus A/H1N1 (A/Puerto Rico/8/34); microscopy and MTS assay
[6] = tested on: bloodstream form T. brucei (strain 427); experiment: T. brucei culturing and drug test; assay type: cell-based, Trypanosoma brucei; conditions: at concentrations up to 5 mg mL^−1
Method in brief: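 Parasites were kept at 37 °C in modified Iscove's medium (pH 7.4) and grown for 48 h with a range of test compound concentrations. Cell density at each concentration was counted by hemocytometer and expressed as percent of untreated control growth. Concentrations giving 50% and 90% growth inhibition (IC₅₀, IC₉₀) were determined. Run in triplicate.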

[7] = tested on: NMDA receptors; assay type: cell-based; conditions: cerebellar granule neurons, glutamate or NMDA 100 μM + glycine 10 μM
[8] = tested on: respiratory syncytial virus; assay type: cell-based; conditions: microscopy and MTS assay
[9] = tested on: Punta Toro virus; assay type: cell-based; conditions: microscopy and MTS assay
[10] = tested on: herpes simplex virus type 2; assay type: cell-based; conditions: microscopy and MTS assay
[11] = tested on: parainfluenza-3 virus; assay type: cell-based; conditions: microscopy and MTS assay
[12] = tested on: vesicular stomatitis virus; assay type: cell-based
[13] = tested on: herpes simplex virus type 1; assay type: cell-based; conditions: microscopy and MTS assay
[14] = tested on: Coxsackievirus B4; assay type: cell-based; conditions: microscopy and MTS assay
[15] = tested on: vaccinia virus; assay type: cell-based
[16] = tested on: Reovirus-1; assay type: cell-based; conditions: microscopy and MTS assay

## CNC12CC3CC(CC(C3)O1)C2 [Compound 4, N-Methyl(2-oxaadamant-1-yl)amine hydrochloride]
[1]
  Antiviral activity: none of the compounds was found to be active
[2]
  Antiviral activity: none of the compounds was found to be active
[3]
  Antiviral activity: None of the tested compounds displayed activity
[4]
  Antiviral activity: None of the tested compounds displayed activity
[5]
  Antiviral activity: none of the compounds was found to be active
[6]
  Trypanocidal activity (in words): no activity
[7]
  NMDA receptor antagonism (in words): inactive
[8]
  Antiviral activity: None of the tested compounds displayed activity
[9]
  Antiviral activity: None of the tested compounds displayed activity
[10]
  Antiviral activity: None of the tested compounds displayed activity
[11]
  Antiviral activity: None of the tested compounds displayed activity
[12]
  Antiviral activity: None of the tested compounds displayed activity
[13]
  Antiviral activity: None of the tested compounds displayed activity
[14]
  Antiviral activity: None of the tested compounds displayed activity
[15]
  Antiviral activity: None of the tested compounds displayed activity
[16]
  Antiviral activity: None of the tested compounds displayed activity

— article PMC3217223 (Bioorganic & Medicinal Chemistry, 2009)
